MEKK3 PB1 HTS – modulators of MEKK3-MEK5 PB1 binding, primary screen, biochemical, wildtype MEKK3, multiplex bead flow cytometry, Alexa488-MEK5; binding response (% of control), % at 10 µM; 290,000 tested, 1.4% active; bead-based flow cytometry, Alexa488-MEK5 binding to MEKK3; actives lie on both sides; 0 = blocked by unlabeled MEK5, 100 = vehicle;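 active means binding response more than 3 SD above or below the average of its plate-row segment, actives on both sides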;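 further: Alexa488 bead fluorescence after subtracting the streptavidin-only scavenger bead signal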
Target sequence (Q99759 whole entry, looked up): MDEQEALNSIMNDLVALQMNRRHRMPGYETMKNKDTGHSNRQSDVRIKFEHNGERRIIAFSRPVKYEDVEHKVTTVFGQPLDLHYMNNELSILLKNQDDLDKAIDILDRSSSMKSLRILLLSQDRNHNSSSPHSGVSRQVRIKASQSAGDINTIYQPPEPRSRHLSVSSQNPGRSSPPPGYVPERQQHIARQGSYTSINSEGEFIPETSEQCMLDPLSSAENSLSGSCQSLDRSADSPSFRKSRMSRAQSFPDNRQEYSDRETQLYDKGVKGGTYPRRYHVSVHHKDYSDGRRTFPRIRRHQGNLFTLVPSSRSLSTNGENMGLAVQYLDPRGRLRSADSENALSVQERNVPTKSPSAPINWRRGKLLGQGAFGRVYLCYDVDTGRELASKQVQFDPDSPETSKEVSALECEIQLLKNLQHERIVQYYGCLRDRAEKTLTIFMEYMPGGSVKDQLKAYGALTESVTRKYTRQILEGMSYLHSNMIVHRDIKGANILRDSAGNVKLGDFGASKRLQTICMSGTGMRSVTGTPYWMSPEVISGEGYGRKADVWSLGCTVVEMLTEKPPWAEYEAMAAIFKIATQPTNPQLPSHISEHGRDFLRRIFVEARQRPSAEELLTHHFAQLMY
Arrestin-AP2 inh – inhibitors of beta-arrestin/AP2 binding, primary screen, biochemical, GPCR trafficking, flow cytometry; inhibition, % at 10 µM; FITC-arrestin peptide / GST-AP2 beads; AP2 beta2 appendage carries R879A mutation; beta-arrestin 1 C-terminal peptide binding to AP2 beta2-adaptin appendage (human); 340,000 tested, 0.31% active;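 active means inhibition above a set limit, near 3 SD of compounds lacking own fluorescence, cut at about 54% in these data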;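 further: plate controls were DMSO wells for no effect and 5 µM unlabelled arrestin peptide for full effect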
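System: GST-tagged AP2 beta2-adaptin appendage (R879A) on 4 µm glutathione beads / Reagent: FITC-arrestin peptide, 50 nM / Detection: HyperCyt-sampled flow cytometry, FL1 channel, ex 488/em 535 nm / Timing: 12 min plus 1 h, RT / Buffer or medium: PBS plus Tween 20 (0.05%) and BSA (0.1%)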
MEKK2wt PB1 HTS – modulators of MEK5 binding to wildtype MEKK2, primary screen, biochemical, multiplex bead flow cytometry, Alexa488-MEK5; Mitogen-activated protein kinase kinase kinase 2 (Homo sapiens), Q9Y2U5; Alexa488-MEK5 binding to MEKK2 WT; actives lie on both sides; binding response (% of control), % at 10 µM; 290,000 tested, 1.1% active; AID 1531, 2009; in the data active means binding response below about 67% or above about 130%
MEKK2mut PB1 HTS – MEK5 binding signal on mutant MEKK2 PB1, primary screen, biochemical, multiplex bead flow cytometry, Alexa488-MEK5; percent response, % at 10 µM; Alexa488-MEK5 binding to MEKK2 mutant; 290,000 tested, 0.35% active; AID 1530, 2009; in the data active means percent response above about 24%, passing the limit was not always enough
MEKK2wt confirm – modulators of MEK5 binding to wildtype MEKK2, confirmation, biochemical, single concentration, multiplex bead flow cytometry; shares compounds with MEKK3 PB1 HTS; Alexa488-MEK5 binding to MEKK2 WT; actives lie on both sides; binding response (% of control), % at 10 µM; 5,900 tested, 2.4% active; in the data active means binding response below about 16% or above about 210%; inactive means in between
MEKK2mut confirm – mutant MEKK2 PB1-MEK5 binding signal retest – biochemical, single concentration, multiplex bead flow cytometry, confirmation. percent response, % at 10 µM. shares compounds with MEKK3 PB1 HTS. 5,900 tested, 2% active. Alexa488-MEK5 binding to MEKK2 mutant; in the data active means percent response mostly above about 71%, no sharp cut-off; inactive means mostly below about 38%;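 further: higher means compound restores mutant binding toward wildtype level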
MEKK3 confirm – MEKK3 wild-type PB1 binding to MEK5, inhibitors, confirmation, biochemical, bead multiplex flow cytometry, single concentration, wildtype; 5,900 tested, 1.8% active; binding response (% of control), % at 10 µM; shares compounds with MEKK3 PB1 HTS; Alexa488-MEK5 binding to MEKK3; active compounds read low;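 active means binding response below 72% of control, or above a set upper limit, though filed actives all read lower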;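 further: 100% = DMSO only wells and 0% = binding blocked by excess unlabeled MEK5; lower values mean stronger disruption of MEK5 binding to MEKK3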
Starred values were filed as active, the others as inactive; nt = not tested or not shown; [ ] = dose if it differs, or a comment. Hits are enriched below; roughly 2.3% of the tested compounds scored in any of these assays.

SMILES	MEKK3 PB1 HTS	Arrestin-AP2 inh	MEKK2wt PB1 HTS	MEKK2mut PB1 HTS	MEKK2wt confirm	MEKK2mut confirm	MEKK3 confirm
O=C(Nc1cccc(Cl)c1)Nc1cccc(Cl)c1	112	8	161*	16	150	32	105
COCCNC(=O)CNC(=O)c1nn(-c2ccc(OC)c(Cl)c2)c(=O)c2ccccc12	143*	6	135*	10	103	4	103
Cc1c(C(=O)Nc2ccccc2F)sc2ncn(CC(=O)N3CCOCC3)c(=O)c12	104	-5	101	-1	nt	nt	nt
O=c1c(C=NCc2cccnc2)c(C(F)(F)F)[nH]n1-c1nc2ccccc2s1	95	19	nt	275*	96	-1	101
CCOc1ccc2nc(COC(=O)c3ccncc3)c(C(=O)c3ccccc3)[n+]([O-])c2c1	102	-3	107	2	nt	nt	nt
COC(=O)C1=C(C)NC2=C(C(=O)CCC2)C1c1coc2ccccc2c1=O (configuration not stated)	99	0	103	-3	nt	nt	nt
Cc1csc2sc(-c3ccnc(SCC(=O)NCc4ccccc4)n3)c(C)c12	130*	16	112	27	103	-2	102
COc1cc2c(cc1NC(=S)Nc1cccc(C)c1)oc1ccccc12	97	-10	101	-2	nt	nt	nt
O=C(O)Cc1ccc(NC(=O)Nc2ccc3c(c2)OCO3)cc1	99	5	96	1	nt	nt	nt
O=C(OC(C(=O)NC1CCCC1)c1ccncc1)C1=Cc2ccccc2OC1 (configuration not stated)	103	1	101	2	nt	nt	nt
CCOC(=O)C1CCN(C(=O)C2CCN(c3nc4ccc(OC)cc4s3)CC2)CC1	122*	-4	118	7	110	8	108
CC(C)(C)c1nnc(NC(=O)C2CC(=O)N(CCc3ccc(F)cc3)C2)s1 (configuration not stated)	101	26	97	-2	nt	nt	nt
CS(=O)(=O)N1CCN(c2ccccc2NC(=O)Cc2ccc(Cl)cc2)CC1	2.0*[inhibitor]	8	2.0*[inhibitor]	-69	107	10	108
Clc1ccc(C2=NCCN2)cc1	113	-10	105	4	nt	nt	nt
O=C(NCc1ccco1)c1ccc(COc2ccccc2[N+](=O)[O-])o1	103	-3	109	8	nt	nt	nt
O=C(NCc1ccccc1C(F)(F)F)c1cccc2c1C(=O)c1ccc(N3CCCCC3)cc1S2(=O)=O	nt	34	nt	nt	nt	nt	nt
COc1ccc(-c2cc3ccccc3n2CC(O)CN2CCC(C)CC2)cc1 (configuration not stated)	99	0	149*	16	152	34	107
Cc1c(N=C/C=C2\N(C)c3ccccc3C2(C)C)c(=O)n(-c2ccccc2)n1C	92	29	90	-8	nt	nt	nt
CCc1nc(SCc2cc(=O)[nH]c3ccccc23)c2c(C)c(C)sc2n1	nt	28	nt	nt	nt	nt	nt
COc1cccc2sc3cc(C#CC4(O)CCCCC4)ccc3c(=O)c12	nt	20	nt	nt	nt	nt	nt
CN(C)c1cccc(/C=C(\C#N)c2ccccc2)c1	105	-5	101	2	nt	nt	nt
NS(=O)(=O)c1ccc(NNC(=O)c2ccccc2)cc1	101	5	98	0	nt	nt	nt
CCOC(=O)N1CCN(C(=O)c2c(Cl)cnn2C)CC1	102	-20	102	3	nt	nt	nt
COc1ccc(-c2cc(-c3ccc(F)cc3)nc(N3CCN(C)CC3)n2)cc1	122	1	201*	39	205	78*	117
COc1ccc(N2CCN(C(=O)c3cc4c(s3)-c3ccccc3S(=O)(=O)C4)CC2)cc1	82	-15	-10*[inhibitor]	-19	101	5	104
SMILES	MEKK3 PB1 HTS	Arrestin-AP2 inh	MEKK2wt PB1 HTS	MEKK2mut PB1 HTS	MEKK2wt confirm	MEKK2mut confirm	MEKK3 confirm
C[C@H](NC(=O)N1CCC(Cc2ccccc2)CC1)C(=O)O	105	40	103	9	nt	nt	nt
Cc1cccc(CNc2ccc(C(CC(N)=O)NC(=O)c3cccc(Br)c3)cc2[N+](=O)[O-])c1 (configuration not stated)	103	5	100	5	nt	nt	nt
Cc1ccc(S(=O)(=O)N2CCN(C(=O)COC(=O)CCOc3ccccc3)CC2)c(C)c1	nt	12	nt	nt	nt	nt	nt
CN1CCN(/N=C/c2ccc(N(C)c3ccccc3)cc2)CC1	103	-4	115	10	nt	nt	nt
COc1ccc(C(=O)N(CC2CCCO2)C(C(=O)NCCC(C)C)c2ccc(C)cc2)cc1OC (configuration not stated)	132*	-5	111	2	90	1	94
COc1ccc(CCN2CC(C(=O)NCCc3ccccc3C)CCC2=O)cc1 (configuration not stated)	102	3	104	2	nt	nt	nt
O=C(NNC(=O)C1CC(c2cccnc2)=NO1)Nc1ccccc1F (configuration not stated)	105	35	31*	95*	98	-1	97
Cc1ccc2sc(N(CCCN(C)C)C(=O)c3nc4ccccc4s3)nc2c1C	103	0	144*	33	196	63	111
Cc1cc(-c2nn(-c3ccccc3F)cc2CNCCc2cnc[nH]2)c(C)s1	112	-5	148*	39	130	17	106
Cc1ccc(OCc2ccc(C#N)cc2)c(C(=O)c2cc(C#N)c(=O)n(C3CC3)c2)c1	107	13	115	52*	101	-15	98
O=C(NS(=O)(=O)Oc1ccc(Cl)cc1)OC[C@@H]1CCCN2CCCC[C@H]12	149*	-17	113	1	102	2	100
CC(=O)Nc1nonc1NC(C)=O	2.0*[inhibitor]	4	3.0*[inhibitor]	-15	100	0	104
CC[n+]1ccccc1/C=C1\Sc2ccc(C)cc2N1C	101	-21	107	-1	nt	nt	nt
CC(C)Oc1ccc(C(CCNCc2ccc(O)cc2)c2ccccc2)cc1 (configuration not stated)	107	2	150*	24*	132	13	99
Oc1ccc(Cl)cc1-c1cc(-c2ccco2)[nH]n1	78*[inhibitor]	25	88	-16	97	-12	92
Cc1nc(-n2nnc(CO)c2CO)nc2c1CCC2	138*	52	116	4	93	-3	100
